Source: ChEMBL document CHEMBL1131229, “Synthesis, rotamer orientation, and calcium channel modulation activities of alkyl and 2-phenethyl 1,4-dihydro-2,6-dimethyl-3-nitro-4-(3- or 6-substituted-2-pyridyl)-5-pyridinecarboxylates” (J Med Chem, 1998)
pEC50, pIC50: −log10 of the molar value.

Columns and labels:
Cavia porcellus [1] = species on record: Cavia porcellus; assay: Percent decrease in tonic contractile response in guinea pig ileal longitudinal smooth muscle.; assay type: functional; conditions: Muscle tissue
In short: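 Guinea pig ileum longitudinal smooth muscle, tonic (slow) contraction evoked by carbachol at 1.6 × 10^-7 M (muscarinic, Ca²⁺-dependent). Test compound applied over a dose range. Concentration giving 50% inhibition (IC50 ± SEM, n = 3-18) read graphically from the dose-response curve.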

Cavia porcellus [2] = species on record: Cavia porcellus; assay: Calcium channel agonist activity as percent increase in tonic contractile response in guinea pig left atrium; assay type: functional; conditions: Cardiac atrium
In short: (§1)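 Racemic test compounds on isolated guinea pig left atrium, scored as positive inotropic (contractile) response. Dose-response curves constructed. EC50 (± SEM) taken graphically as the molar concentration producing 50% of the maximum contractile increase; number of experiments reported.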

Cavia porcellus [3] = species on record: Cavia porcellus; assay: Calcium channel agonist activity as percent increase in tonic contractile response in guinea pig left atrium, Weak agonist; assay type: functional, Cardiac atrium; in short: as §1
Cavia porcellus [4] = species on record: Cavia porcellus; assay: Calcium channel agonist activity as percent increase in tonic contractile response in guinea pig left atrium, Weak antagonist; assay type: functional, Cardiac atrium

CC1=NC(C)=C([N+](=O)[O-])C(c2ncccc2-c2ccccc2)/C1=C(/O)OCCc1ccccc1 (centres undefined)
pIC50 (Cavia porcellus [1]): 5.47

CC1=NC(C)=C([N+](=O)[O-])C(c2cccc([N+](=O)[O-])n2)/C1=C(/O)OCCc1ccccc1 (centres undefined)
pIC50 (Cavia porcellus [1]): 5.32

CC1=NC(C)=C([N+](=O)[O-])C(c2ccccn2)/C1=C(/O)OCCc1ccccc1 (centres undefined)
pIC50 (Cavia porcellus [1]): 6.19

CC1=NC(C)=C([N+](=O)[O-])C(c2ncccc2C)/C1=C(/O)OC(C)C (centres undefined)
pEC50 (Cavia porcellus [2]): 5.00
pIC50 (Cavia porcellus [1]): 5.55

CC1=NC(C)=C([N+](=O)[O-])C(c2ncccc2Cl)/C1=C(/O)OCCc1ccccc1 (centres undefined)
pIC50 (Cavia porcellus [1]): 5.29

CC1=NC(C)=C([N+](=O)[O-])C(c2cccc(C)n2)/C1=C(/O)OC(C)C (centres undefined)
pEC50 (Cavia porcellus [2]): 5.74
pIC50 (Cavia porcellus [1]): 4.60

CC1=NC(C)=C([N+](=O)[O-])C(c2ncccc2C)/C1=C(/O)OCCc1ccccc1 (centres undefined)
pIC50 (Cavia porcellus [1]): 5.27

CO/C(O)=C1/C(C)=NC(C)=C([N+](=O)[O-])C1c1cccc(C)n1 (centres undefined)
pIC50 (Cavia porcellus [1]): 5.64
EC50 (Cavia porcellus [3]): Partial agonist

CC1=NC(C)=C([N+](=O)[O-])C(c2cccc(Cl)n2)/C1=C(/O)OC(C)C (centres undefined)
pEC50 (Cavia porcellus [2]): 5.22
pIC50 (Cavia porcellus [1]): 4.78

CC1=NC(C)=C([N+](=O)[O-])C(c2cccc(Cl)n2)/C1=C(/O)OCCc1ccccc1 (centres undefined)
pIC50 (Cavia porcellus [1]): 5.82

CC1=NC(C)=C([N+](=O)[O-])C(c2ncccc2C(F)(F)F)/C1=C(/O)OCCc1ccccc1 (centres undefined)
pIC50 (Cavia porcellus [1]): < 4.22

CC1=NC(C)=C([N+](=O)[O-])C(c2ncccc2[N+](=O)[O-])/C1=C(/O)OCCc1ccccc1 (centres undefined)
pIC50 (Cavia porcellus [1]): 4.11

CC1=NC(C)=C([N+](=O)[O-])C(c2cccc(C(F)(F)F)n2)/C1=C(/O)OCCc1ccccc1 (centres undefined)
pIC50 (Cavia porcellus [1]): 5.85

CC1=NC(C)=C([N+](=O)[O-])C(c2cccc(C)n2)/C1=C(/O)OCCc1ccccc1 (centres undefined)
pIC50 (Cavia porcellus [1]): 5.00

CC1=NC(C)=C([N+](=O)[O-])C(c2cccc(-c3ccccc3)n2)/C1=C(/O)OCCc1ccccc1 (centres undefined)
pIC50 (Cavia porcellus [1]): 5.08

CC1=NC(C)=C([N+](=O)[O-])C(c2ncccc2[N+](=O)[O-])/C1=C(/O)OC(C)C (centres undefined)
pIC50 (Cavia porcellus [1]): 5.42
EC50 (Cavia porcellus [4]): Partial antagonist

CCO/C(O)=C1/C(C)=NC(C)=C([N+](=O)[O-])C1c1cccc(C)n1 (centres undefined)
pEC50 (Cavia porcellus [2]): 4.91
pIC50 (Cavia porcellus [1]): 4.76

COC(=O)C1=C(C)NC(C)=C(C(=O)OC)C1c1ccccc1[N+](=O)[O-] [NIFEDIPINE]
pIC50 (Cavia porcellus [1]): 7.85
